From article PMC6081960 (Bioorganic & medicinal chemistry letters, 2018)

Columns and labels:
NALM16 cells = assay: St. Jude cancer cell line panel, NALM16; assay type: cell-based, human; settings: ALL cell line; confidence intervals in parentheses; NA: not active
In short: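 Human ALL line NALM16, derived from the peripheral blood of a child at relapse in 1977. Carries a near-haploid karyotype. Tested in a St. Jude screening panel alongside three other ALL lines, one lymphoma line and mouse choroid plexus carcinoma CPC300 cells.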

RAJI cells = assay: St. Jude cancer cell line panel, RAJI; assay type: cell-based; settings: Burkitt's lymphoma; confidence intervals in parentheses; NA: not active
In short: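 RAJI Burkitt's lymphoma cells, FAB L3 subtype, served as the panel's single lymphoma line. Screened together with four ALL lines and mouse CPC300 choroid plexus carcinoma cells at St. Jude.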

REH cells = assay: St. Jude cancer cell line panel, REH; assay type: cell-based, human; settings: precursor B-cell ALL; confidence intervals in parentheses; NA: not active
In short: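 REH: patient-derived precursor B-cell ALL line that expresses only wild-type MLL and wild-type AF4. Screened in a St. Jude panel with other ALL lines, a lymphoma line and mouse CPC300 cells.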

EC50 NALM16 (NALM16 cells): no activity
EC50 RAJI (RAJI cells): no activity
EC50 REH (REH cells): no activity
Structure (SMILES): CSc1ccc(/C=C2/C(C)=C(CC(=O)NCCN(C)C)c3cc(F)ccc32)cc1 [SSA, sulindac sulfide amide]
